Results: ChEMBL document CHEMBL4049407, “Positional Scanning Identifies the Molecular Determinants of a High Affinity Multi-Leucine Inhibitor for Furin and PACE4” (J Med Chem, 2017)
The source made the active and inactive calls. The rule behind the calls is not given here. Peptide text beside a SMILES is read from it. * marks the point of attachment. NH(4-amidinobenzyl) = N=C(N)c1ccc(CN*)cc1

How the values were obtained:
[1] = target: T1, Proprotein convertase subtilisin/kexin type 6 (Homo sapiens, UniProt P29122); test: Inhibition of recombinant human PACE4 expressed in drosophila S2 cells using pyrGlu-Arg-Thr-Lys-Arg-7-amido-4-methylcoumarin as substrate after 60 mins by spectrofluorometry method; type: cell-based
T1 sequence (P29122 whole entry): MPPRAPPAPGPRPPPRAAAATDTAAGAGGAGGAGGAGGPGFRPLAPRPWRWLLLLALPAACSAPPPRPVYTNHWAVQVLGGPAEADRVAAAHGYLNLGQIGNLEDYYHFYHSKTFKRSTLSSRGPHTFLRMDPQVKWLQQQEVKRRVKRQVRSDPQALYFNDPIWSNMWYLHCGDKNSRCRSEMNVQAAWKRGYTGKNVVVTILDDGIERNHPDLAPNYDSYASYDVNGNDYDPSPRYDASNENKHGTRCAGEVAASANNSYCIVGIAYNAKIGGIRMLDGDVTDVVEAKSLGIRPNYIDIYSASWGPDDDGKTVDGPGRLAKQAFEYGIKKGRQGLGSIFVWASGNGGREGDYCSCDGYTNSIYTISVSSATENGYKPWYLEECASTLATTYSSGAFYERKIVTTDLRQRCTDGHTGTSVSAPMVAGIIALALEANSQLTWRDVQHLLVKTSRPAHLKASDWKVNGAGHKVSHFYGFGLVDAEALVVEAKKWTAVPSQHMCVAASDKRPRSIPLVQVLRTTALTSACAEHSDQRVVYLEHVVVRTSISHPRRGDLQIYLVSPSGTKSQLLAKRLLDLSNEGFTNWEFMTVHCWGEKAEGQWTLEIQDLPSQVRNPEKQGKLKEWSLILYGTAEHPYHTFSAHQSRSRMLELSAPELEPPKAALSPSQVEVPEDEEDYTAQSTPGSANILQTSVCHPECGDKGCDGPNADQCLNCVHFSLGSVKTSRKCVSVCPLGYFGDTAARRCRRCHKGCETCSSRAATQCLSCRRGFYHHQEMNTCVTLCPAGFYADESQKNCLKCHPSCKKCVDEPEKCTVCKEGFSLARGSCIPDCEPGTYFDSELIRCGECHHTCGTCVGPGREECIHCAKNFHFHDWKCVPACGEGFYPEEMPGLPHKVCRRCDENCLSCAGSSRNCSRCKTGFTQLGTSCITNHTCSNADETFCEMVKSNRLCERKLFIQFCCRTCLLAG
In short: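 Human recombinant purified PACE4 at 2 units/100 µL (20.18 nM), in 20 mM BisTris pH 6.5, 1 mM CaCl2, 1.8 mg/mL BSA. Substrate 100 µM, KM 4.035 µM. Inhibitor 1 nM to 10 µM; 60 min at 37°C. Fluorescence ex 370 / em 460 nm. Ki by Morrison tight-binding equation; three independent experiments, mean ± SD.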

Homo sapiens = organism: Homo sapiens; test: Selectivity index, ratio of Ki for recombinant human furin expressed in drosophila S2 cells to Ki for recombinant human PACE4 expressed in drosophila S2 cells; type: cell-based
In short: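 Ratio Ki(furin)/Ki(PACE4). […] PACE4 buffer was BisTris pH 6.5; furin buffer was HEPES pH 7.5, or BisTris pH 6.5 for His peptides. Ki fitted by Morrison equation from three independent experiments.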

Furin = Furin (Homo sapiens, UniProt P09958); test: Inhibition of recombinant human furin expressed in drosophila S2 cells using pyrGlu-Arg-Thr-Lys-Arg-7-amido-4-methylcoumarin as substrate after 60 mins by spectrofluorometry method; type: cell-based
In short: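 Human recombinant purified furin at 2 units/100 µL (0.54 nM), in 100 mM HEPES pH 7.5, 1 mM CaCl2, 1 mM β-mercaptoethanol, 1.8 mg/mL BSA. His-containing peptides run instead in 20 mM BisTris pH 6.5 with the same additives. Substrate 100 µM, KM 5.04 µM. Inhibitor 1 nM to 10 µM; 60 min at 37°C. Fluorescence ex 370 / em 460 nm. Ki by Morrison equation; triplicate experiments, mean ± SD.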

DU-145 = test: Antiproliferative activity against human DU145 cells assessed as reduction in metabolic activity at 25 to 100 uM after 72 hrs by MTT assay; type: functional, cell-based
In short: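 First-pass MTT screen of each library peptide on DU145 cells (RPMI 1640, 5% FBS, 1500 cells/well, poly-L-lysine plates). Peptides added 24 h after seeding at 25, 50 and 100 µM in fresh serum medium for 72 h. MTT 1 mg/mL for 4 h; 2-propanol HCl solubilisation. Activity normalised to water vehicle. Mean ± SEM of at least two independent experiments.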

Sequence of Furin (P09958 whole entry): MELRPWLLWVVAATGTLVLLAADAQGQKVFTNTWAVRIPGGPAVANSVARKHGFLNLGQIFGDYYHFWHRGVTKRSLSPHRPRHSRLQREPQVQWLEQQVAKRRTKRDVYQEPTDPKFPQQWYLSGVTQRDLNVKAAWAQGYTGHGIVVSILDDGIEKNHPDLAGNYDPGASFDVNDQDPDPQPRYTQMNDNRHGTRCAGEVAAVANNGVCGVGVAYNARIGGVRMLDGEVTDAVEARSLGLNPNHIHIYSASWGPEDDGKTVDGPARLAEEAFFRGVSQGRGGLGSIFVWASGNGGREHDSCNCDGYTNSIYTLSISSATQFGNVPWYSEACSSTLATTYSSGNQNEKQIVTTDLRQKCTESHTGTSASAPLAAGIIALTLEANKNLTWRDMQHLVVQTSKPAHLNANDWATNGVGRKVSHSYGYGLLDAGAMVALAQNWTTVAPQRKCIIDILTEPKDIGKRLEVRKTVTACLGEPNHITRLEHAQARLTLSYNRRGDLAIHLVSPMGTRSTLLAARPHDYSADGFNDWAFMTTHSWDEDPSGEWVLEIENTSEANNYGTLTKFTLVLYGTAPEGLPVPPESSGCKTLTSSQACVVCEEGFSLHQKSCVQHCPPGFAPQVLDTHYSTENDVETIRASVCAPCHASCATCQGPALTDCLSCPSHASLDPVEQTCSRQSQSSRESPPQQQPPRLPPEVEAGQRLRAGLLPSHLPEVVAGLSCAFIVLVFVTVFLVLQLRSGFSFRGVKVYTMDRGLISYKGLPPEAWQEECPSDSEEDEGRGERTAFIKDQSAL

| Compound | Ki [1] | Ratio Ki (Homo sapiens) | Ki (Furin) | Activity (DU-145) |
| --- | --- | --- | --- | --- |
| CC(=O)N[C@@H](CC(C)C)C(=O)N[C@@H](CCCCN)C(=O)N[C@@H](CC(C)C)C(=O)N[C@@H](CC(C)C)C(=O)N[C@@H](CCCNC(=N)N)C(=O)N[C@H](C(=O)N[C@@H](CCCCN)C(=O)NCc1ccc(C(=N)N)cc1)C(C)C (Ac-LKLLRVK-{NH(4-amidinobenzyl)}) | 0.5 nM | 1.2 | 0.6 nM | inactive |
| CC(=O)N[C@@H](CC(C)C)C(=O)N[C@@H](Cc1ccc(O)cc1)C(=O)N[C@@H](CC(C)C)C(=O)N[C@@H](CC(C)C)C(=O)N[C@@H](CCCNC(=N)N)C(=O)N[C@H](C(=O)N[C@@H](CCCCN)C(=O)NCc1ccc(C(=N)N)cc1)C(C)C (Ac-LYLLRVK-{NH(4-amidinobenzyl)}) | 4 nM | 0.8 | 3 nM | inactive |
| CC(=O)N[C@@H](CC(C)C)C(=O)N[C@@H](CC(C)C)C(=O)N[C@@H](CC(C)C)C(=O)N[C@@H](CC(=O)O)C(=O)N[C@@H](CCCNC(=N)N)C(=O)N[C@H](C(=O)N[C@@H](CCCCN)C(=O)NCc1ccc(C(=N)N)cc1)C(C)C (Ac-LLLDRVK-{NH(4-amidinobenzyl)}) | 400 nM | 0.6 | 260 nM | inactive |
| CC(=O)N[C@@H](CC(C)C)C(=O)N[C@@H](CC(C)C)C(=O)N[C@@H](CC(C)C)C(=O)N[C@@H](Cc1c[nH]c2ccccc12)C(=O)N[C@@H](CCCNC(=N)N)C(=O)N[C@H](C(=O)N[C@@H](CCCCN)C(=O)NCc1ccc(C(=N)N)cc1)C(C)C (Ac-LLLWRVK-{NH(4-amidinobenzyl)}) | 2.8 nM | 2.9 | 8 nM | inactive |
| CC(=O)N[C@@H](CC(C)C)C(=O)N[C@H](C(=O)N[C@@H](CC(C)C)C(=O)N[C@@H](CC(C)C)C(=O)N[C@@H](CCCNC(=N)N)C(=O)N[C@H](C(=O)N[C@@H](CCCCN)C(=O)NCc1ccc(C(=N)N)cc1)C(C)C)C(C)C (Ac-LVLLRVK-{NH(4-amidinobenzyl)}) | 2 nM | 1 | 2 nM | inactive |
| CC(=O)N[C@@H](CC(C)C)C(=O)N[C@@H](CC(C)C)C(=O)N[C@@H](C)C(=O)N[C@@H](CC(C)C)C(=O)N[C@@H](CCCNC(=N)N)C(=O)N[C@H](C(=O)N[C@@H](CCCCN)C(=O)NCc1ccc(C(=N)N)cc1)C(C)C (Ac-LLALRVK-{NH(4-amidinobenzyl)}) | 30 nM | 0.4 | 11 nM | inactive |
| CSCC[C@H](NC(=O)[C@H](CC(C)C)NC(C)=O)C(=O)N[C@@H](CC(C)C)C(=O)N[C@@H](CC(C)C)C(=O)N[C@@H](CCCNC(=N)N)C(=O)N[C@H](C(=O)N[C@@H](CCCCN)C(=O)NCc1ccc(C(=N)N)cc1)C(C)C (Ac-LMLLRVK-{NH(4-amidinobenzyl)}) | 5 nM | 0.6 | 3 nM | inactive |
| CC(=O)N[C@@H](CC(C)C)C(=O)N[C@@H](CC(C)C)C(=O)N[C@@H](CC(C)C)C(=O)N[C@@H](CCCNC(=N)N)C(=O)N[C@@H](CCCNC(=N)N)C(=O)N[C@H](C(=O)N[C@@H](CCCCN)C(=O)NCc1ccc(C(=N)N)cc1)C(C)C (Ac-LLLRRVK-{NH(4-amidinobenzyl)}) | 0.2 nM | 3.5 | 0.7 nM | inactive |
| CSCC[C@H](NC(C)=O)C(=O)N[C@@H](CC(C)C)C(=O)N[C@@H](CC(C)C)C(=O)N[C@@H](CC(C)C)C(=O)N[C@@H](CCCNC(=N)N)C(=O)N[C@H](C(=O)N[C@@H](CCCCN)C(=O)NCc1ccc(C(=N)N)cc1)C(C)C (Ac-MLLLRVK-{NH(4-amidinobenzyl)}) | 6 nM | 1 | 6 nM | inactive |
| CC(=O)N[C@@H](CC(C)C)C(=O)N[C@@H](CC(C)C)C(=O)N1CCC[C@H]1C(=O)N[C@@H](CC(C)C)C(=O)N[C@@H](CCCNC(=N)N)C(=O)N[C@H](C(=O)N[C@@H](CCCCN)C(=O)NCc1ccc(C(=N)N)cc1)C(C)C (Ac-LLPLRVK-{NH(4-amidinobenzyl)}) | 4 nM | 0.4 | 1.4 nM | inactive |
| CC(=O)N[C@@H](CC(C)C)C(=O)NCC(=O)N[C@@H](CC(C)C)C(=O)N[C@@H](CC(C)C)C(=O)N[C@@H](CCCNC(=N)N)C(=O)N[C@H](C(=O)N[C@@H](CCCCN)C(=O)NCc1ccc(C(=N)N)cc1)C(C)C (Ac-LGLLRVK-{NH(4-amidinobenzyl)}) | 2 nM | 1.5 | 3 nM | inactive |
| CC(=O)N[C@@H](CC(C)C)C(=O)N[C@@H](C)C(=O)N[C@@H](CC(C)C)C(=O)N[C@@H](CC(C)C)C(=O)N[C@@H](CCCNC(=N)N)C(=O)N[C@H](C(=O)N[C@@H](CCCCN)C(=O)NCc1ccc(C(=N)N)cc1)C(C)C (Ac-LALLRVK-{NH(4-amidinobenzyl)}) | 2 nM | 0.8 | 1.5 nM | inactive |
| CC(=O)N[C@@H](CC(C)C)C(=O)N[C@@H](CC(C)C)C(=O)N[C@@H](Cc1cnc[nH]1)C(=O)N[C@@H](CC(C)C)C(=O)N[C@@H](CCCNC(=N)N)C(=O)N[C@H](C(=O)N[C@@H](CCCCN)C(=O)NCc1ccc(C(=N)N)cc1)C(C)C (Ac-LLHLRVK-{NH(4-amidinobenzyl)}) | 1.8 nM | 2.7 | 4.8 nM | inactive |
| CC(=O)N[C@@H](CC(C)C)C(=O)N[C@@H](CC(C)C)C(=O)N[C@@H](CCC(=O)O)C(=O)N[C@@H](CC(C)C)C(=O)N[C@@H](CCCNC(=N)N)C(=O)N[C@H](C(=O)N[C@@H](CCCCN)C(=O)NCc1ccc(C(=N)N)cc1)C(C)C (Ac-LLELRVK-{NH(4-amidinobenzyl)}) | 60 nM | 0.8 | 50 nM | inactive |
| CC(=O)N[C@@H](CC(C)C)C(=O)N[C@@H](CC(C)C)C(=O)N[C@@H](CC(C)C)C(=O)N[C@@H](Cc1ccc(O)cc1)C(=O)N[C@@H](CCCNC(=N)N)C(=O)N[C@H](C(=O)N[C@@H](CCCCN)C(=O)NCc1ccc(C(=N)N)cc1)C(C)C (Ac-LLLYRVK-{NH(4-amidinobenzyl)}) | 2 nM | 1.6 | 3.1 nM | inactive |
| CC(=O)N[C@@H](CC(C)C)C(=O)N[C@H](C(=O)N[C@@H](CC(C)C)C(=O)N[C@@H](CC(C)C)C(=O)N[C@@H](CCCNC(=N)N)C(=O)N[C@H](C(=O)N[C@@H](CCCCN)C(=O)NCc1ccc(C(=N)N)cc1)C(C)C)[C@@H](C)O (Ac-LTLLRVK-{NH(4-amidinobenzyl)}) | 1 nM | 1.7 | 1.7 nM | inactive |
